Measurements reported in article PMC10401071 (Cancer Discovery, 2023).

Assays:
[1] = tested on: growth differentiation factor 15 (GDF-15); type: in vivo, human; details: all dose-escalation cohorts, both arms
Outline: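 Blood drawn for GDF-15, a circulating downstream p53 marker measured as a target-engagement surrogate. Dosing was oral, day 1 every 21 days or days 1 and 8 every 28 days. Cycle 1 sampling: 5 min pre-dose; 1, 2, 3, 4, 5, 6 and 8 h post-dose on day 1; once on days 2, 3, 4, 5 and 8. All dose-escalation cohorts, both arms.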

[2] = tested on: advanced or metastatic solid tumors; test: Antitumor activity, investigator-assessed per RECIST v1.1, PFS by Kaplan–Meier; type: in vivo, human; details: for duration of stable disease: WDLPS; for duration of response: partial response
[3] = Phase Ia dose escalation: dose-limiting toxicities; type: in vivo, human; details: for maximum tolerated dose (MTD): based on DLTs during cycle 1 and BLRM
Outline: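 Escalating oral doses, day 1 q21d (10–80 mg) or days 1 and 8 q28d (5–60 mg). DLTs were counted over cycle 1 (21 or 28 days). The MTD was the highest dose with <25% risk of true DLT rate ≥33%, estimated by BLRM with overdose control. The RDE came from a supplementary BLRM on haematologic AEs of interest over the whole treatment period.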

[4] = tested on: SJSA-1; details: SJSA-1 proliferation assay, in vitro; cited from earlier work

For `Cc1c(C(=O)O)ccc2c3n(nc12)[C@@H]1[C@H](C3)N(CC2CC2)[C@@]2(C(=O)Nc3cc(Cl)ccc32)[C@H]1c1cccc(Cl)c1F` [brigimadlin], the “growth differentiation factor 15 levels (target engagement)” value [1] was “time- and dose-dependent increases”, the disease control rate ([2]; 12 patients with DDLPS) was 75% and the Complete response ([2]; All patients (N = 54)) was 0 n (%). For the same compound, the Confirmed objective response ([2]; All patients (N = 54)) was 6 (11.1) n (%), the Disease control ([2]; All patients (N = 54)) was 40 (74.1) n (%) and the “Not evaluable (best overall response)” value ([2]; All patients (N = 54)) was 3 (5.6) n (%). The Partial response ([2]; All patients (N = 54)) was 6 (11.1) n (%), the Progressive disease ([2]; All patients (N = 54)) was 11 (20.4) n (%) and the Stable disease ([2]; All patients (N = 54)) was 34 (63.0) n (%). The overall response rate ([2]; D1D8q4w) was 8.0%, the Complete response ([2]; D1D8q4w (n = 25)) was 0 n (%) and the Confirmed objective response ([2]; D1D8q4w (n = 25)) was 2 (8.0) n (%). For the same compound, the Disease control ([2]; D1D8q4w (n = 25)) was 18 (72.0) n (%), the “Not evaluable (best overall response)” value ([2]; D1D8q4w (n = 25)) was 2 (8.0) n (%) and the Partial response ([2]; D1D8q4w (n = 25)) was 2 (8.0) n (%). For the same compound, the Progressive disease ([2]; D1D8q4w (n = 25)) was 5 (20.0) n (%), the Stable disease ([2]; D1D8q4w (n = 25)) was 16 (64.0) n (%) and the disease control rate ([2]; D1D8q4w arm) was 72.0%. For the same compound, the “median progression-free survival (PFS)” value ([2]; D1D8q4w arm, 95% CI: 3.7–18.5) was 8.0 months, the overall response rate ([2]; D1q3w) was 13.8% and the Complete response ([2]; D1q3w (n = 29)) was 0 n (%). The Confirmed objective response ([2]; D1q3w (n = 29)) was 4 (13.8) n (%), the Disease control ([2]; D1q3w (n = 29)) was 22 (75.9) n (%) and the “Not evaluable (best overall response)” value ([2]; D1q3w (n = 29)) was 1 (3.4) n (%). The Partial response ([2]; D1q3w (n = 29)) was 4 (13.8) n (%), the Progressive disease ([2]; D1q3w (n = 29)) was 6 (20.7) n (%) and the Stable disease ([2]; D1q3w (n = 29)) was 18 (62.1) n (%). The disease control rate ([2]; D1q3w arm) was 75.9%, the “median progression-free survival (PFS)” value ([2]; D1q3w arm, 95% CI: 3.0–20.7) was 10.6 months and the “duration of stable disease” value ([2]; one patient) was over 14 months. For the same compound, the “duration of stable disease” value ([2]; the other two patients) was about 8 months, the disease control rate ([2]; all 54 patients) was 74.1% and the overall response rate ([2]; all 54 patients, data cutoff October 24, 2022) was 11.1%. For the same compound, the PFS ([2]; all seven patients with WDLPS) was over 7.5 months, the “duration of partial response” value ([2]; four WDLPS patients, ranging up to about 25 months) was at least 12 months and the “patients achieving PFS ≥14 months” value ([2]; of seven patients with WDLPS) was “five”. The “patients achieving a partial response” value ([2]; of seven patients with WDLPS) was “four”, the “patients achieving stable disease” value ([2]; of seven patients with WDLPS) was “three” and the “patients achieving stable disease” value ([2]; of the 12 patients with DDLPS) was “nine”. The duration of response ([2]; one patient with MDM2-amplified intrahepatic cholangiocarcinoma) was about 12 months, the duration of response ([2]; one patient with MDM2-amplified pancreatic cancer) was over 5.5 months and the “median progression-free survival (PFS)” value ([2]; overall, preliminary analysis, 95% CI: 3.8–13.5) was 8.1 months. For the same compound, the disease control rate ([2]; seven patients with WDLPS) was 100%, the “tumor reduction (partial response)” value ([2]; single patient (Fig. 3A), MDM2-amplified WDLPS, 20 mg q3w, starting at cycle 2) was 31% and the tumor reduction ([2]; single patient (Fig. 3A), MDM2-amplified WDLPS, cycle 19, dose reduced to 10 mg) was 47%. For the same compound, the “tumor reduction (partial response)” value ([2]; single patient (Fig. 3B), MDM2-amplified WDLPS, 80 mg D1q3w, cycle 3) was 32%, the best tumor reduction ([2]; single patient (Fig. 3B), MDM2-amplified WDLPS, at data cutoff) was 42% and the time on treatment ([2]; single patient (Fig. 3B), MDM2-amplified WDLPS, ongoing at data cutoff) was “more than 25 months”. For the same compound, the “time on treatment before progressive disease” value ([2]; single patient (Fig. 3D), MDM2-amplified cholangiocarcinoma) was 13.3 months, the “treatment discontinuation due to a DLT in cycle 1” value ([3]; D1D8q4w arm) was “no patient discontinued treatment due to a DLT in cycle 1” and the “patients with DLTs during the MTD evaluation period (cycle 1)” value ([3]; D1D8q4w arm, 5 to 60 mg) was “Three”. The “maximum tolerated dose (MTD)” value ([3]; D1D8q4w) was 45 mg, the “treatment discontinuation due to a DLT in cycle 1” value ([3]; D1q3w arm) was “No patient discontinued treatment due to a DLT in cycle 1” and the “patients with DLTs during the MTD evaluation period (cycle 1)” value ([3]; D1q3w arm, 10 to 80 mg) was “Five”. The “maximum tolerated dose (MTD)” value ([3]; D1q3w) was 60 mg, the “patients with DLTs after the MTD evaluation period” value ([3]; both arms) was “Seven” and the “recommended dose for expansion (RDE) for phase Ib” value ([3]; q3w, supplementary BLRM analysis of AEs of interest over entire treatment period) was 45 mg. The IC50 [4] was 12 nM.
